# Results from different studies.
# Each line is one published result; the experiments were not run side by side.
# Target: Citron Rho-interacting kinase (CIT, Homo sapiens, UniProt O14578)
SMILES,assay,setting,remaining binding
Cc1cnc(Nc2ccc(C(=O)N3CCC(N4CCCC4)CC3)cc2)nc1-c1cc2ccccc2s1,"binding, competition with immobilised ligand",1 µM,65%
CNC(=O)c1ccc(Nc2ncc(C(F)(F)F)c(NCc3nccnc3N(C)S(C)(=O)=O)n2)cc1,"cell-free assay, competition with immobilised ligand",0.1 µM,68%
CN(CCCC(F)(F)F)c1nccc(-c2cnn3ncccc23)n1,binding,1 µM,88%
c1cncc(-c2cccc(Nc3nccc(NC4CCCCC4)n3)c2)c1,"binding, competition with immobilised ligand",10 µM,42%
FC(F)(F)Oc1cccc(-c2cnc3ccc(-c4ccncc4)nn23)c1,"cell-free assay, competition with immobilised ligand",5 µM,34%
COc1cnc(Nc2cccc(S(N)(=O)=O)c2)nc1N1CCN(c2ccccc2)C(=O)C1,"binding, competition with immobilised ligand",1 µM,100%
O=C(NCCCN1CCOCC1)c1ccc(Nc2ncc(Cl)c(-c3ccc(Cl)s3)n2)cc1,"binding, competition with immobilised ligand",1 µM,63%
CCOC(=O)c1cc2cc(-c3cc(C(=O)NCc4ccc(C(=O)O)cc4)nn3C)ccc2[nH]1,"cell-free assay, competition with immobilised ligand",0.1 µM,100%
CCN1CCN(Cc2ccc(C(=O)Nc3ccc(C)c(Oc4ccc5c(c4)CC(=O)N5)c3)cc2C(F)(F)F)CC1,"binding, competition with immobilised ligand",1 µM,65%
O=C(NCc1ncc(C(F)(F)F)cc1Cl)c1ccc2c(c1)C1(CCS(=O)(=O)CC1)[C@@H](C1CC1)N2S(=O)(=O)c1ccc(F)cc1,"cell-free assay, competition with immobilised ligand",1 µM,84%
N[C@@H]1CCN(c2nccc(-c3cnn4ncccc34)n2)C1,binding,1 µM,99%
O=C(c1ccc(Nc2nccc(-c3cc4ccccc4s3)n2)cc1)N1CCC(N2CCCC2)CC1,"binding, competition with immobilised ligand",1 µM,57%
F[C@@H]1CCN(c2nccc(-c3cnn4ncccc34)n2)C1,binding,1 µM,75%
O=C(Nc1c[nH]nc1C(=O)NC1CCNCC1)c1cc(F)cc(F)c1,"binding, competition with immobilised ligand",1 µM,100%
CNC(=O)[C@@H]1CC[C@@H](n2c(-c3ccc4cnccc4c3)nc3ccc(C(=O)NCc4cccc(C(N)=O)c4)cc32)C1,"binding, competition with immobilised ligand",1 µM,100%
c1ccc(N2CCN(Cc3nc4ccccc4[nH]3)CC2)nc1,"binding, competition with immobilised ligand",1 µM,88%
c1cnn2ncc(-c3ccnc(N4CCC45COC5)n3)c2c1,binding,1 µM,84%
O=c1nc(-c2ccccn2)sc2ccccc12,"binding, competition with immobilised ligand",1 µM,100%
Cc1cnn2ncc(-c3ccnc(N(C)C)n3)c2c1,binding,1 µM,82%
